M18AAP inhibitor – PfM18AAP inhibitors, malaria aminopeptidase, primary screen, biochemical, QFRET, recombinant enzyme; AID 1822, 2009; inhibition, % at 7.35 µM; M18 aspartyl aminopeptidase (Plasmodium falciparum 3D7); 290,000 compounds, 1.2% hits; H-Glu-NHMec fluorogenic cleavage;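 active means inhibition above the campaign mean inhibition over all tested compounds plus 3 SD, cut at about 28% in these data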;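 further: 0% = plate median of test compound wells and 100% = 2 mM ZnCl2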
HTR2A ag – mouse Htr2a agonists via beta-arrestin recruitment, primary screen, cell-based, luminescence; 5-hydroxytryptamine receptor 2A (Mus musculus), P35363; 360,000 compounds, 0.66% hits; activation, % at 7.6 µM; CHO-K1 mHTR2A beta-arrestin complementation; percent of 30 µM serotonin response;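 active means activation above a run cutoff, the mean activation of all tested compounds plus 3 SD, cut at about 14% in these data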;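 further: 0% = plate median of compound wells and 100% = 30 µM serotonin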
Lipid droplet – inhibitors of hepatocyte lipid droplet formation, primary screen, imaging, high-throughput imaging, BODIPY stain | AML12 mouse hepatocytes, oleate lipid droplets | inhibition, % at 6.5 µM | 240,000 compounds, 0.4% hits;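 active means lipid droplet intensity inhibited by at least 50%, with more than 500 cells counted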
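material = mouse AML12 hepatocyte cell line, fixed after treatment | also added = 100 µM oleic acid challenge | doses = compound at 6.5 µM only | schedule = overnight exposure | technique = Image-based BODIPY and DAPI two-channel analysis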
CendR NRP1 mod – modulators of CendR peptide binding to NRP-1, primary screen, biochemical, fluorescence polarization, uHTS; inhibition, % at 25 µM; FAM-RPARPAR peptide binding to NRP-1; 360,000 compounds, 0.85% hits; Neuropilin-1 (Homo sapiens), O14786;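 active means inhibition or corrected inhibition above about 18%, plus a signal ratio from 0.5 to 1.5, limit read from the data, passing the limit was not always enough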
Arrestin-AP2 inh – inhibitors of beta-arrestin/AP2 binding, primary screen, biochemical, GPCR trafficking, flow cytometry; inhibition, % at 10 µM; FITC-arrestin peptide / GST-AP2 beads; AP2 beta2 appendage carries R879A mutation; 340,000 compounds, 0.31% hits; AID 504490, 2011;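 active means inhibition above a set limit, near 3 SD of compounds lacking own fluorescence, cut at about 54% in these data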;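 further: plate controls were DMSO wells for no effect and 5 µM unlabelled arrestin peptide for full effect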
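Material – AP2 appendage R879A on GSH beads · Buffer or medium – PBS with 0.05% Tween 20 and 0.1% BSA · Probe or stimulus – fluorescein-tagged arrestin peptide at 50 nM final · Incubation – compound with beads 12 min RT, then probe 1 h RT · Detection – high-throughput flow cytometry of beads, ex 488, em 535 nm · Evaluation – percent response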
sPLA2-III inh – human group III sPLA2 inhibitors, primary screen, biochemical, QFRET, BODIPY PC-A2 liposome substrate | AID 743126, 2013 | inhibition, % at 12.2 µM | QFRET BODIPY PC-A2 liposome hydrolysis, fluorescence | 370,000 compounds, 0.56% hits;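 active means inhibition above mean plus 3 SD of compounds lying within the high and low control bounds, cut at about 19% in these data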;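 further: 0% = median of test compound wells and 100% = no enzyme DMSO wells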
MOR ag counter – OPRM1 agonists via beta-arrestin recruitment, confirmation, counter-screen for mouse HTR2A agonist project, cell-based, luminescence, single concentration; shares compounds with HTR2A ag; 2,300 compounds, 5.3% hits; U2OS OPRM1 beta-arrestin PathHunter; DMSO 0%, DAMGO 9.3 µM 100%; activation, % at 9.3 µM;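 active means mean activation above the mean of DMSO-only wells plus 3 SD, cut at about 0.5% in these data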
Target sequence (P35372 whole entry, looked up): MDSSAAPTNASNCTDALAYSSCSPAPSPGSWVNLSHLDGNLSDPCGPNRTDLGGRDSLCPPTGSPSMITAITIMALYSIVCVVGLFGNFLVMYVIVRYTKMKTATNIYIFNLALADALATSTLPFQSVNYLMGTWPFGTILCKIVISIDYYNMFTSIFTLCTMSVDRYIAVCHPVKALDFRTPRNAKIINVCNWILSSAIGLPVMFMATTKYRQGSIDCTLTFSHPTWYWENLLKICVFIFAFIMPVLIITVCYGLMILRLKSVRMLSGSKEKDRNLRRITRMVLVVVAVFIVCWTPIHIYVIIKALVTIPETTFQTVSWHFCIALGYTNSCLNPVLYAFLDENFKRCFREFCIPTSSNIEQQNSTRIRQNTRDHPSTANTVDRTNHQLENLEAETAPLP
HTR2A ag conf – mouse HTR2A agonists, beta-arrestin recruitment, confirmation, cell-based, luminescence, CHO-K1 PathHunter, triplicate | shares compounds with HTR2A ag | DMSO 0%, 30 µM serotonin 100% | activation, % at 7.6 µM | 2,300 compounds, 19% hits;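 active means mean activation across triplicates above the hit threshold derived in the original primary screen, cut at about 15% in these data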
The depositor's hits bear a star; x = no result given. Most compounds without a hit are left out; they make up all but 3.3% or so of the library.

SMILES | M18AAP inhibitor | HTR2A ag | Lipid droplet | CendR NRP1 mod | Arrestin-AP2 inh | sPLA2-III inh | MOR ag counter | HTR2A ag conf
O=C(O)c1ccc2c(c1)C(=O)N(c1ccc(OCc3ccccc3)cc1)C2=O | -3.7 | 17.0* | 5.6 | -2.3 | 12.8 | 2.2 | -0.2 | 0.1
C/C(=N/NS(=O)(=O)c1cc(C)ccc1C)c1ccc2c(c1)OCO2 | 2.6 | -3.9 | -4.9 | 11.0 | -6.8 | 3.0 | x | x
Nc1nc(Cl)nc2c1ncn2[C@@H]1O[C@H](CO)[C@@H](O)[C@@H]1F | x | x | x | x | x | 4.3 | x | x
COc1ccc(S[C@]2(C(=O)N3CCCC3)CC(=O)N[C@@H]2c2ccc(OC)cc2)cc1 | x | x | x | x | x | 8.6 | x | x
O=C1CCC2(CCC(c3ccccc3)CC2)N1CC[C@@H](O)c1ccccc1 (some centres not stated) | x | x | x | x | x | -1.6 | x | x
Cc1ccc(NC(=O)CN2CCN(C(=O)c3ccco3)CC2)cc1S(=O)(=O)N(C)C | x | -5.6 | x | 10.3 | -7.7 | -4.3 | x | x
O=C(c1ccc(Cl)c(S(=O)(=O)N2CCCCC2)c1)N1CCN(c2ccccc2)CC1 | -11.7 | -7.2 | -10.6 | -3.8 | -10.0 | 7.6 | x | x
CC(=O)Nc1ccc(S(=O)(=O)N2CC(=O)NC(=O)C2)cc1 | -2.1 | 20.1* | 2.8 | -7.1 | 45.4 | 2.5 | -0.3 | -4.2
CC1CCCN(C(=O)c2ccc(S(=O)(=O)Nc3ccccc3Cl)cc2)C1 (configuration not stated) | -0.9 | 0.3 | -7.6 | 1.3 | 3.4 | -8.8 | x | x
CCOC(=O)C1CCN(CC(C)(C)NS(=O)(=O)c2ccc(C)cc2)CC1 | -1.3 | 19.8* | -6.9 | -10.5 | 0.1 | -0.5 | -0.6 | 1.6
Brc1ccc(CN2CCN(c3ccccn3)CC2)s1 | 0.9 | 29.5* | -11.8 | -2.2 | -11.0 | 0.3 | -0.4 | 98.1*
CNC(=O)/C(C#N)=C/c1c(N2CCN(c3cccc(Cl)c3)CC2)nc2c(C)cccn2c1=O | 4.9 | 19.2* | 11.7 | -6.6 | 8.7 | 14.7 | -0.6 | 0.4
COc1ccc(Nc2nnc(-c3ccc(O)cc3)c3ccccc23)cc1 | -5.6 | 30.4* | 1.4 | 17.7 | -4.2 | -14.6 | -0.5 | 5.8
Cc1cc(OCC(=O)OCC(=O)NCc2ccco2)ccc1Cl | x | 14.5* | x | 1.5 | 27.8 | -0.3 | -0.6 | -2.5
Oc1ccc2ccccc2c1C1Nc2cccc3cccc(c23)N1 | -6.4 | -10.2 | 1.4 | -1.7 | 19.6 | x | x | x
CC/C=C\[C@H](O)[C@H](O)C1=C(C)C(=O)[C@]2(O1)C(=O)N[C@@](OC)(C(=O)c1ccccc1)[C@@H]2O | x | x | x | x | x | 4.2 | x | x
Cc1ccc(S(=O)(=O)N2CCCC2C(=O)NCc2ccccc2Cl)cc1 (configuration not stated) | 5.8 | -1.8 | -9.7 | -5.6 | 13.0 | 1.8 | x | x
COC(=O)C1CCN(CCCOc2ccc(CN3CCN(c4ccc([N+](=O)[O-])cc4)CC3)cc2)CC1 | 3.2 | 25.4* | 1.0 | -2.3 | -19.1 | -18.9 | -0.5 | 75.0*
CC12CCC(=O)CC1CCC1C2CCC2(C)C1CCC2(O)C(=O)CO (configuration not stated) | x | 0.9 | x | -5.6 | 1.8 | 6.7 | x | x
Cc1ccc(S(=O)(=O)N2CCOCC2)cc1NC(=O)COC(=O)c1ccc2c(c1)OCCO2 | 2.7 | 17.1* | 36.2 | 10.8 | 44.5 | 1.6 | -0.6 | -3.5
COc1ccccc1CNS(=O)(=O)c1c(C)nc2scc(C)n2c1=O | 0.3 | 14.8* | 13.0 | -7.1 | 18.1 | 6.7 | -0.1 | 1.0
Cc1cc(C)c(C#N)c(OCC2CCCO2)n1 (configuration not stated) | x | 14.6* | x | 0.5 | x | 6.3 | -0.6 | -1.0
COc1ccc2nc(NC(=O)CCn3cccc3)sc2c1 | -5.9 | -2.9 | x | -2.4 | -12.7 | -30.5 | x | x
CCCS(=O)(=O)NC(=O)C1(C)CCN(C(=O)C2(c3ccc(Cl)cc3)CCCC2)C1 (configuration not stated) | x | 16.5* | x | -16.3 | x | 5.3 | 0.0 | 1.8
O=C(Nc1ccc(S(=O)(=O)N2CCCCCC2)cc1)c1ccco1 | 2.5 | 14.6* | -11.5 | 7.8 | 20.5 | -4.9 | -0.6 | -2.3
SMILES | M18AAP inhibitor | HTR2A ag | Lipid droplet | CendR NRP1 mod | Arrestin-AP2 inh | sPLA2-III inh | MOR ag counter | HTR2A ag conf
CC(Cc1ccccc1)NC(=O)CCNNC(=O)c1ccncc1 (configuration not stated) | x | -0.6 | x | -2.7 | x | 3.9 | x | x
O=C(NC1CCCCC1)N1CCNCC1 | -1.7 | 14.4* | x | -3.0 | 5.8 | -1.1 | -0.6 | -2.4
O=C(Nc1ccc(-c2csc(Nc3ccccc3)n2)cc1)c1cccc(C(F)(F)F)c1 | x | -1.3 | 7.4 | 13.9 | 24.4 | 13.9 | x | x
Cc1ccc(C)c(C(=O)CCC(=O)Nc2cccnc2)c1 | -8.3 | 15.1* | -2.5 | 18.4 | 12.2 | -8.3 | -0.5 | -0.3
c1ccc2c(c1)ncn2-c1ncnc2sc3c(c12)CCCC3 | -1.3 | -0.2 | x | -3.1 | 7.9 | -2.6 | x | x
c1ccc(-c2ccccc2OCCCCn2ccnc2)cc1 | -1.7 | -1.7 | -8.4 | 2.8 | 1.9 | -25.4 | x | x
O=C(Nc1ccc(F)cc1)Nc1ccc([N+](=O)[O-])cn1 | -8.6 | 1.2 | 10.8 | -0.4 | 36.6 | 8.0 | x | x
Cc1cccc(-c2nsc(SCC(=O)Nc3nccs3)n2)c1 | -6.3 | 18.0* | x | 0.0 | 0.8 | -0.8 | 0.0 | -1.7
CN(C)c1ccc(N/C=C/C(=O)C(C)(C)C)cc1 | 22.0 | -3.4 | -0.8 | -15.0 | 20.4 | 5.7 | x | x
CCCCCCCC/C=C\CCCCCCCC(=O)NCCc1ccc(O)c(O)c1 | x | 33.8* | x | -3.9 | -6.8 | 5.2 | 0.3 | 170.2*
Cc1cccc(C)c1NC(=O)C(c1ccccc1)N1CCN(C/C=C/c2ccccc2)CC1 (configuration not stated) | x | -2.7 | x | 2.9 | x | -6.8 | x | x
C[C@H]1CN=C(N(C)C)N1CCCCc1ccccc1 | x | -0.2 | x | 6.1 | 11.5 | 9.3 | x | x
Cc1ccc(N(C)S(=O)(=O)c2cccc(C(=O)Oc3ccc4c(C)cc(=O)oc4c3)c2)cc1 | 4.5 | 19.1* | 3.6 | -39.6 | 15.3 | 2.9 | -0.5 | -3.3
